Assay results from different studies.
Each line is one published result; the experiments were not run side by side.
Target: Protein-tyrosine kinase 6 (PTK6, Homo sapiens, UniProt Q13882)

| SMILES | effect on | method | concentration | remaining binding [%] |
| --- | --- | --- | --- | --- |
| C=CC(=O)N1CCC(C(=O)NCC(=O)N2CCN(c3nc(-c4cnc(N)nc4C(F)F)nc(N4CCOCC4)n3)CC2)CC1 | binding | competition with immobilised ligand | 1 µM | 100 |
| O=C(c1ccc(Nc2nccc(-c3cc4ccccc4s3)n2)cc1)N1CCC(N2CCCC2)CC1 | binding | competition with immobilised ligand | 1 µM | 65 |
| COc1cc(-c2cn(C3CCc4ccccc4N(CC(F)(F)F)C3=O)nn2)ccc1-n1ccc(C)n1 (centres unmarked) | cell-free assay | competition with immobilised ligand | 1 µM | 100 |
| CN(C)c1nccc(-c2cnn3ncccc23)n1 | binding | – | 1 µM | 100 |
| O=C1NC(c2ccccn2)Sc2ccccc21 (centres unmarked) | cell-free assay | competition with immobilised ligand | 1 µM | 100 |
| COc1ncc2cc3ccccc3nc2c1C#N | cell-free assay | competition with immobilised ligand | 5 µM | 100 |
| O=C(NCCCN1CCOCC1)c1ccc(Nc2ncc(Cl)c(-c3ccc(Cl)s3)n2)cc1 | binding | competition with immobilised ligand | 1 µM | 100 |
| c1cnn2ncc(-c3ccnc(N4CCC45COC5)n3)c2c1 | binding | – | 1 µM | 83 |
| CN(C)c1ncnc(-c2ccc3nc(Nc4cc(CN5CCN(C(=O)CC(F)(F)F)CC5)ccn4)[nH]c3c2)c1Cl | cell-free assay | competition with immobilised ligand | 1 µM | 86 |
| O=C(Nc1c[nH]nc1C(=O)NC1CCNCC1)c1cc(F)cc(F)c1 | binding | competition with immobilised ligand | 1 µM | 100 |
| CCC(=O)N[C@@H]1CC[C@H](C(=O)N(C)c2ccc(-c3nc4ccccc4o3)cc2)C1 | cell-free assay | competition with immobilised ligand | 1 µM | 90 |
| F[C@@H]1CCN(c2nccc(-c3cnn4ncccc34)n2)C1 | binding | – | 1 µM | 89 |
| O=C(NCCCN1CCOCC1)c1ccc(Nc2nccc(-c3cc4ccccc4s3)n2)cc1 | binding | competition with immobilised ligand | 1 µM | 79 |
| COc1cnc(Nc2cccc(S(N)(=O)=O)c2)nc1N1CCN(c2ccccc2)C(=O)C1 | binding | competition with immobilised ligand | 1 µM | 100 |
| CC1CCCN1c1nccc(-c2cnn3ncccc23)n1 (centres unmarked) | binding | – | 1 µM | 89 |
| Nc1ncc2c(n1)-c1c([nH]c3ccc(C#CC4CC4)cc13)CCCC2 | binding | competition with immobilised ligand | 1 µM | 97 |
| Nc1c(C(=O)NCc2ccc(C(=O)NCCCC3CCCCC3)cc2)cnn1-c1ccccc1 | cell-free assay | competition with immobilised ligand | 0.1 µM | 96 |
| N[C@@H]1CCN(c2nccc(-c3cnn4ncccc34)n2)C1 | binding | – | 1 µM | 100 |
| CCOC(=O)c1cc2cc(-c3cc(C(=O)NCc4ccc(C(=O)O)cc4)nn3C)ccc2[nH]1 | cell-free assay | competition with immobilised ligand | 0.1 µM | 98 |
| C[C@H]1CCN(c2nccc(-c3cnn4ncccc34)n2)C1 | binding | – | 1 µM | 100 |
